Experimental data: ChEMBL document CHEMBL1124354, “Potential antiatherosclerotic agents. 6. Hypocholesterolemic trisubstituted urea analogues” (J Med Chem, 1989)

Experiments:
[1] = molecular target: T1, Sterol O-acyltransferase 1 (Rattus norvegicus) (UniProt O70536); assay: In vitro percentage inhibition against acyl coenzyme A:cholesterol acyltransferase derived from rat adrenals; design: concentration or dose not given beside the values; conditions: concentration not given here
T1 sequence (whole entry): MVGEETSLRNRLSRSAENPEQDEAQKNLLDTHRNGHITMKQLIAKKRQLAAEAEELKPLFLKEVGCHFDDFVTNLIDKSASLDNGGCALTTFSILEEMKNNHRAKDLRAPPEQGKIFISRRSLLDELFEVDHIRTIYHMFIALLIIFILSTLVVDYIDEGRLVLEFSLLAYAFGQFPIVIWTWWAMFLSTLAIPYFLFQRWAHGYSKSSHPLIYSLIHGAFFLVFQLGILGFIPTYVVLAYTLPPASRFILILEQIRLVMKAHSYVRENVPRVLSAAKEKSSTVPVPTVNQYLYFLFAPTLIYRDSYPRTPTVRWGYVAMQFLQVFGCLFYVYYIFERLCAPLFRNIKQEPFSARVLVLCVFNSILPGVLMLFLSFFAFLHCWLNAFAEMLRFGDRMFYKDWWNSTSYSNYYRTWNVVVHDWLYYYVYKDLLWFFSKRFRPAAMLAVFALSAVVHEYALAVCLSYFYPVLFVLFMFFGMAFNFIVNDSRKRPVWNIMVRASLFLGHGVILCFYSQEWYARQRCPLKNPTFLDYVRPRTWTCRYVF
Outline: (§1)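 Rat adrenal 1000g supernatant (microsomal ACAT) in 0.2 M KH2PO4 pH 7.4 with BSA; test compound at final 5.2 µg/mL, preincubated 37 °C 10 min; [14C]oleoyl-CoA (0.4 µCi) added, 37 °C 30 min. Cholesteryl ester separated by TLC, scintillation counted; mean percent inhibition against compound-free control.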

[2] = molecular target: T1, Sterol O-acyltransferase 1 (Rattus norvegicus); assay: In vitro percentage inhibition against Acyl coenzyme A:cholesterol acyltransferase derived from rat adrenals; design: concentration or dose not given beside the values; conditions: concentration not given here; outline: as §1
[3] = molecular target: T1, Sterol O-acyltransferase 1 (Rattus norvegicus); assay: Liver hypolipidemic activity in rats; assay type: functional
Outline: (§2)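 Male CD-1 Sprague-Dawley rats, 140–150 g, fed 1% cholesterol/0.5% cholic acid diet with compound admixed at 0.01% (about 10 mg/kg/day) for 7 days. Serum and liver cholesterol measured by Technicon autoanalyzer methods; expressed as percent of control.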

[4] = molecular target: T1, Sterol O-acyltransferase 1 (Rattus norvegicus); assay: Serum hypolipidemic activity in rats; assay type: functional; outline: as §2

SMILES	inhibition [1]	inhibition [2]	other results
Cc1ccc(NC(=O)N(C)C)c(C)c1	-7%		
Cc1ccc(Cl)cc1NC(=O)N(Cc1ccccc1)Cc1ccccc1		71%	LS [3]: 66%; SS [4]: 97%
CCCCN(CCCC)C(=O)Nc1cccc(Br)c1		86%	
O=C(Nc1ccc(Br)cc1Br)N(Cc1ccccc1)c1ccccc1	82%		
CCCCN(Cc1ccccc1)C(=O)Nc1cccc(C(F)(F)F)c1	86%		LS [3]: 104%; SS [4]: 84%
Cc1ccc(NC(=O)NCc2ccccc2)c(C)c1		35%	
Cc1cccc(NC(=O)N(Cc2ccccc2)Cc2ccccc2)c1	89%		
CCCCN(CCCC)C(=O)Nc1cc(Cl)c(Cl)cc1Cl	62%		LS [3]: 103%; SS [4]: 111%
COc1cccc(NC(=O)NCc2ccccc2)c1	34%		LS [3]: 94%; SS [4]: 110%
O=C(Nc1ccc(Cl)c(C(F)(F)F)c1)N(Cc1ccccc1)Cc1ccccc1		92%	
CC(=O)c1cccc(NC(=O)N(Cc2ccccc2)Cc2ccccc2)c1	81%		
O=C(Nc1ccc(Cl)cc1)N(Cc1ccccc1)c1ccccc1	68%		LS [3]: 102%; SS [4]: 67%
CCCCN(C)C(=O)Nc1ccc(Cl)c(Cl)c1	64%		
COc1cccc(NC(=O)N(Cc2ccccc2)Cc2ccccc2)c1	87%		
O=C(Nc1cccc(Cl)c1Cl)N(Cc1ccccc1)Cc1ccccc1		80%	
O=C(Nc1c(Cl)cccc1Cl)N(Cc1ccccc1)Cc1ccccc1		89%	
O=C(Nc1cccc([N+](=O)[O-])c1)N(Cc1ccccc1)Cc1ccccc1	81%		
CCCCN(Cc1ccccc1)C(=O)Nc1ccc(C(=O)O)cc1C			LS [3]: 88%; SS [4]: 76%
CSc1ccc(NC(=O)N(Cc2ccccc2)Cc2ccccc2)cc1		67%	
CCCCN(Cc1ccccc1)C(=O)Nc1cc(Cl)cc(Cl)c1	91%		LS [3]: 107%; SS [4]: 120%
O=C(Nc1ccc(Cl)c(Cl)c1)N(Cc1ccccc1)Cc1ccccc1		95%	
O=C(Nc1ccccc1Br)N(Cc1ccccc1)Cc1ccccc1	94%		
Cc1ccc(NC(=O)N(C(C)C)C(C)C)c(C)c1	-1%		
Cc1ccccc1NC(=O)N(Cc1ccccc1)Cc1ccccc1	77%		
O=C(Nc1cc(Cl)ccc1Cl)N(Cc1ccccc1)Cc1ccccc1		82%	
COc1ccc(NC(=O)N(Cc2ccccc2)Cc2ccccc2)cc1	72%		

SMILES	inhibition [1]	inhibition [2]	other results
CCCCN(CCCC)C(=O)Nc1cccc(SC)c1	85%		
CN(C(=O)Nc1cc(Cl)ccc1Cl)c1ccccc1		48%	
O=C(O)c1ccc(NC(=O)N(Cc2ccccc2)Cc2ccccc2)cc1	14%		
Cc1ccc(NC(=O)N(Cc2ccccc2)Cc2ccccc2)cc1	87%		
Cc1ccc(NC(=O)N(CC(C)C)CC(C)C)c(C)c1	80%		
COc1ccccc1NC(=O)N(Cc1ccccc1)Cc1ccccc1		91%	
CCCCN(CCCC)C(=O)Nc1cccc(Cl)c1Cl		85%	
O=C(Nc1ccc(Cl)cc1)N(Cc1ccccc1)Cc1ccccc1	78%		
Cc1ccc(NC(=O)N(C2CCCC2)C2CCCC2)c(C)c1	90%		LS [3]: 113%; SS [4]: 98%
Cc1cccc(C)c1NC(=O)N(Cc1ccccc1)Cc1ccccc1		56%	
O=C(Nc1cc(F)ccc1F)N(Cc1ccccc1)Cc1ccccc1		72%	
CCc1cccc(C)c1NC(=O)N(Cc1ccccc1)Cc1ccccc1		74%	
CCCCN(CCCC)C(=O)Nc1ccccc1	64%		LS [3]: 100%; SS [4]: 121%
O=C(Nc1ccccc1Cl)N(Cc1ccccc1)Cc1ccccc1	88%		
Cc1ccc(Cl)cc1NC(=O)NCc1ccccc1		33%	
O=C(Nc1ccc(Cl)cc1Cl)N(Cc1ccccc1)Cc1ccccc1		83%	
COc1ccc(OC)c(NC(=O)N(Cc2ccccc2)Cc2ccccc2)c1	88%		
Cc1cccc(Cl)c1NC(=O)N(Cc1ccccc1)Cc1ccccc1		84%	
CCCCOc1ccc(NC(=O)N(Cc2ccccc2)Cc2ccccc2)cc1	90%		
CCOC(=O)c1ccc(NC(=O)N(Cc2ccccc2)Cc2ccccc2)cc1	93%		LS [3]: 83%; SS [4]: 120%
CCN(C(=O)Nc1ccccc1C)c1ccccc1		9%	
O=C(Nc1ccc(I)cc1)N(Cc1ccccc1)Cc1ccccc1	85%		
CCc1cccc(CC)c1NC(=O)N(Cc1ccccc1)Cc1ccccc1		72%	
CCC(C)N(C(=O)Nc1ccc(C)cc1C)C(C)CC (stereo not drawn)		78%	
CCCCN(CCCC)C(=O)Nc1ccc([N+](=O)[O-])cc1		75%	
O=C(Nc1ccc(Br)cc1)N(Cc1ccccc1)Cc1ccccc1	80%		

Second part, led by results:

inhibition [1]	inhibition [2]	SMILES	other results
93%		CCCCN(Cc1ccccc1)C(=O)Nc1cc(C)ccc1C	
	49%	CCCCCCCCCCCN(CCCCCCCCCCC)C(=O)Nc1ccc(C)cc1C	
76%		CCCCN(CCCC)C(=O)Nc1ccc(C(C)C)cc1	
8%		CCCN(CCC)C(=O)Nc1ccc(C)cc1C	
	86%	Cc1ccc(NC(=O)N(CCCCC2CCCCC2)CCCCC2CCCCC2)c(C)c1	LS [3]: 106%; SS [4]: 80%
87%		CCCCN(Cc1ccccc1)C(=O)Nc1ccc(C)c(C)c1	
43%		C=CCN(CC=C)C(=O)Nc1ccc(C)cc1C	
74%		CCCCN(CCCC)C(=O)Nc1c(C)cc(C)cc1C	
	87%	CCCCN(CCCC)C(=O)Nc1ccc([N+](=O)[O-])cc1Cl	
	83%	CCCCN(CCCC)C(=O)Nc1ccc(I)cc1	
	74%	CCCCN(CC(c1ccccc1)C1CCCCC1)C(=O)Nc1ccc(C)cc1C (stereo not drawn)	
76%		CCCCN(Cc1ccccc1)C(=O)Nc1c(C)cc(C)cc1C	LS [3]: 37%; SS [4]: 63%
51%		CCCCN(CCCC)C(=O)Nc1ccccc1Br	
	89%	Cc1ccc(C)c(NC(=O)N(Cc2ccccc2)Cc2ccccc2)c1	
88%		CCCCN(Cc1ccccc1)C(=O)Nc1c(Cl)cc(Cl)cc1Cl	LS [3]: 32%; SS [4]: 48%
	55%	CCCCN(CCCC)C(=O)Nc1ccc(C(C)=O)cc1	
92%		CCCCN(Cc1ccccc1)C(=O)Nc1cccc(C)c1	
96%		CCCCN(Cc1ccccc1)C(=O)Nc1ccc(Cl)c(Cl)c1	
	42%	CCCCCCCC/C=C/CCCCCCCCN(Cc1ccc(CCCC)cc1)C(=O)Nc1ccc(C)cc1C (stereo in doubt; 160)	
85%		CCCCN(Cc1ccccc1)C(=O)Nc1cccc(Cl)c1OC	
85%		CCCCN(CCCC)C(=O)Nc1c(C)cccc1C	
	97%	CCCCN(CC(C)(c1ccccc1)c1ccccc1)C(=O)Nc1ccc(C)cc1C	
81%		CCCCN(Cc1ccccc1)C(=O)Nc1cc(Cl)ccc1OC	

inhibition [1]	inhibition [2]	SMILES	other results
	61%	CCCCN(Cc1ccccc1)C(=O)Nc1cc(Cl)c(N)c(Cl)c1	
83%		CCCCN(Cc1ccccc1)C(=O)Nc1c(C)cccc1C	LS [3]: 91%; SS [4]: 68%
56%		CCCCN(CCCC)C(=O)Nc1ccc(F)cc1	
59%		CCCCN(CCCC)C(=O)Nc1ccc(OC)cc1	LS [3]: 109%; SS [4]: 127%
	37%	CCCCN(Cc1ccccc1)C(=O)Nc1ccccc1[N+](=O)[O-]	
80%		CCCCN(CCCC)C(=O)Nc1ccc(C)cc1	
88%		CCCCN(CCCC)C(=O)Nc1cccc(C)c1C	
	86%	CCCCC(CC)CN(CC(CC)CCCC)C(=O)Nc1ccc(C)cc1C (stereo not drawn)	
94%		CCCCN(Cc1ccccc1)C(=O)Nc1cc(C)cc(C)c1	LS [3]: 75%; SS [4]: 93%
	40%	CCCCN(CCCCC1CCCCC1)C(=O)Nc1ccc(C)cc1C	
88%		CCCCN(CCCC)C(=O)Nc1ccc(Cl)cc1C	
79%		CCCCN(Cc1ccccc1)C(=O)Nc1ccccc1C	LS [3]: 137%; SS [4]: 109%
62%		CCCCN(CCCC)C(=O)Nc1ccccc1C	LS [3]: 111%; SS [4]: 81%
75%		CCCCN(CCCC)C(=O)Nc1cc(Cl)ccc1C	
74%		CCCCN(Cc1ccccc1)C(=O)Nc1cc(OC)c(OC)c(OC)c1	
	56%	CCCCN(CCC12CC3CC(CC(C3)C1)C2)C(=O)Nc1ccc(C)cc1C	
86%		CCCCN(Cc1ccccc1)C(=O)Nc1cccc(C)c1C	
	90%	CCCCCCCCCN(CCCCCCCCC)C(=O)Nc1ccc(C)cc1C	
86%		CCCCN(Cc1ccccc1)C(=O)Nc1cc(Cl)ccc1O	
	49%	CCCCN(CCCC)C(=O)Nc1ccc(C)c(C)c1	
	53%	CCCCN(CCC(c1ccccc1)c1ccccc1)C(=O)Nc1ccc(C)cc1C	
89%		CCCCN(Cc1ccccc1)C(=O)Nc1cccc(Cl)c1	
18%		CCN(CC)C(=O)Nc1ccc(C)cc1C	
